Assay outcomes: PubChem BioAssay, Sanford-Burnham Center for Chemical Genomics
SENP8 block-1 – human SENP8 protease inhibitors, primary screen, biochemical, fluorescence, Nedd8 protein substrate, uHTS. Sentrin-specific protease 8 (Homo sapiens), Q96LD8. recombinant SENP8. inhibition, % at 20 µM. 0.64% of 360,000 active; in the data active = inhibition mostly above about 40%, no sharp cut-off; inactive = mostly below about 27%
Target sequence (Q96LD8 whole entry, looked up): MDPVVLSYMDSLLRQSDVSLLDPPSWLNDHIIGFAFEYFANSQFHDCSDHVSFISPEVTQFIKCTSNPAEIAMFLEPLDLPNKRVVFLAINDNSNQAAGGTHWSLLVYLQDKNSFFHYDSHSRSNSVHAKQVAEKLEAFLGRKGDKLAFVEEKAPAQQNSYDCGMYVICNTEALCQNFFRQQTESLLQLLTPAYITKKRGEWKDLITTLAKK
UBC13 polyUb – UBC13 polyubiquitin chain formation inhibitors, primary screen, biochemical, TR-FRET, uHTS | Ubiquitin-conjugating enzyme E2 N (Homo sapiens), P61088 | inhibition, % at 20 µM | 0.47% of 330,000 active | AID 485273, 2010; in the data active = inhibition above about 45%, passing the limit was not always enough
SENP7 inh – SENP7 protease inhibitors, primary screen, biochemical, luminescence, uHTS. Sentrin-specific protease 7 (Homo sapiens), Q9BQF6. recombinant SENP7, Z-RLRGG-aminoluciferin luminescence, 40 min. inhibition, % at 5 µM. 1.5% of 330,000 active;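 active = inhibition above about 50% at the single test dose, limit read from the data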;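 note: plate controls were DMSO with enzyme for no effect and no enzyme buffer wells for full effect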
SENP8 block-2 – SENP8 protease inhibitors, primary screen, biochemical, luminescence; AID 2540, 2010; purified SENP8, Z-RLRGG-aminoluciferin cleavage; Sentrin-specific protease 8 (Homo sapiens), Q96LD8; 1.2% of 330,000 active; inhibition, % at 10 µM; in the data active = inhibition above about 50%
SENP6 block – SENP6 protease inhibitors, primary screen, biochemical, luminescence, uHTS | Recombinant SENP6 catalytic domain, aminoluciferin luminescence | AID 2599, 2010 | 1.8% of 330,000 active | Sentrin-specific protease 6 (Homo sapiens), Q9GZR1 | inhibition, % at 10 µM;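 active = inhibition above about 50% at the single tested dose, limit read from the data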;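 note: plate controls were DMSO wells with enzyme for no effect and DMSO wells lacking enzyme for full effect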
Target sequence (Q9GZR1 628-1112 limits assumed): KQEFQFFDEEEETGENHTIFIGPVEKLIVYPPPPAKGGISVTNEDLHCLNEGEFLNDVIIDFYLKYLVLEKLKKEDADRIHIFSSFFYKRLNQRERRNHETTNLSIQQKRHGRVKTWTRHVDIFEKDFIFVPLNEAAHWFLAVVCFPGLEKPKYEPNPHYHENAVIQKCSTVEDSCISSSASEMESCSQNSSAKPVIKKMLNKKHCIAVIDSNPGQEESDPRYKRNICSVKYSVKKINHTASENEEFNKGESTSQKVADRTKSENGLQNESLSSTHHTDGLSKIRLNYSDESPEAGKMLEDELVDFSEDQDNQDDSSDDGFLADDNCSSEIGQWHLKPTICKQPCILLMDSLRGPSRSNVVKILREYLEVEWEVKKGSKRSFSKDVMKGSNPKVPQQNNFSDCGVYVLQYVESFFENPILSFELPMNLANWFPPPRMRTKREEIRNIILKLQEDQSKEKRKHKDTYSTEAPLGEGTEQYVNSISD
Apaf1 inhib – inhibitors of human Apaf-1 apoptosome, primary screen, biochemical, DEVD-Rh110 fluorescence, uHTS; Apoptotic protease-activating factor 1 (Homo sapiens), O14727; reconstituted apoptosome caspase-3 activity; inhibition, % at 20 µM; 0.71% of 330,000 active; active = inhibition of at least 40% at 20 µM;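 note: plate controls were DMSO wells for no effect and DEVD-CHO caspase inhibitor wells for full effect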
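System: reconstituted apoptosome with Apaf-1, cytochrome c, caspase-9, procaspase-3, dATP; Signal: Rh110 fluorescence intensity; Schedule: 30 min compound preincubation, 50 min activation, room temperature; Reagent: cytochrome c trigger plus (Z-DEVD)2-Rh110 caspase-3 substrate.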
SENP8 conf – SENP8 protease inhibitors, retest, confirmation, biochemical, luminescence, single concentration | Recombinant SENP8, Z-RLRGG-aminoluciferin luminescence, 60 min | 40% of 6,200 active | AID 488912, 2010 | shares compounds with SENP7 inh | inhibition, % at 12.5 µM;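 active = mean inhibition across replicates above about 50%, limit read from the data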
SENP6 confirm – SENP6 protease inhibitors, confirmation, biochemical, luminescence, single concentration; shares compounds with SENP7 inh; recombinant SENP6, Z-RLRGG-aminoluciferin luminescence; inhibition, % at 12.5 µM; 58% of 6,200 active; AID 488915, 2010
SENP7 confirm – SENP7 protease inhibitors, retest, confirmation, biochemical, luminescence, single concentration; recombinant SENP7, Z-RLRGG-aminoluciferin luminescence, 40 min; shares compounds with SENP7 inh; inhibition, % at 12.5 µM; AID 488917, 2010; 69% of 6,200 active
Casp3 select – caspase-3 protease inhibitors, confirmation, selectivity assay for SENP inhibitor project, biochemical, single concentration; shares compounds with SENP7 inh; purified caspase-3, Z-DEVD-aminoluciferin luminescence, 60 min; inhibition, % at 12.5 µM; 60% of 6,200 active;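 active = mean inhibition above about 50%, limit read from the data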;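 note: plate controls were enzyme with DMSO for no effect and wells without caspase-3 for full effect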
SENP luc ctr – luminescence interference (SENP counter-screen) | shares compounds with SENP7 inh | Pre-incubated SENP8/Z-RLRGG-aminoluciferin, luciferase luminescence interference | inhibition, % at 12.5 µM | 39% of 6,200 active | AID 488919;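 active = mean inhibition above about 50% when retested at one dose, limit read from the data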;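 note: plate controls were DMSO wells with completed reaction for no effect and substrate without enzyme for full effect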
* hit, by the source's call; / = no result given. Rows were chosen to be rich in hits. Some 3% of all compounds tested hit in one or more screens of this group.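 Rule for the calls, unless noted: active = mean inhibition above about 50% in the one-dose retest (limit read from the data); inactive = the rest.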

SMILES | SENP8 block-1 | UBC13 polyUb | SENP7 inh | SENP8 block-2 | SENP6 block | Apaf1 inhib | SENP8 conf | SENP6 confirm | SENP7 confirm | Casp3 select | SENP luc ctr
O=C1C(C=NCc2ccncc2)=C(O)c2ccccc21 | 8.1 | 12.1 | -9.1 | -5.8 | 1.7 | -2.5 | / | / | / | / | /
CCOc1ccc(S(=O)(=O)N2CCOCC2)cc1NC(=O)C1CSC2(C)CCC(=O)N12 (centres undefined) | 1.9 | -0.3 | 0.1 | 1.5 | -6.1 | -3.4 | / | / | / | / | /
Cc1cccc(NC(=O)c2ccc(F)c(S(=O)(=O)NCc3ccco3)c2)c1 | -4.5 | 3.9 | 36.2 | 38.2 | 51.9* | 6.0 | 39.2 | 32.9 | 63.3* | 43.7 | 51.0*
Cc1ccccc1-c1nc2cc(Cl)ccc2o1 | 10.4 | 2.4 | 81.4* | 57.6* | 16.2 | 10.4 | 9.6 | 69.3* | 94.4* | 44.4 | 13.2
O=C(Nc1ccccc1)O/N=C/c1ccc(F)cc1 | 15.2 | -10.1 | 59.0* | 42.2 | 67.7* | 13.2 | 67.1* | 64.6* | 89.1* | 74.6* | 48.5
COc1ccc(N=CC2=C(O)c3ccccc3C2=O)c(OC)c1 | 50.1* | -9.6 | 99.4* | 94.8* | 90.5* | 0.9 | 52.9* | 96.4* | 102.3* | 88.5* | 3.2
Cn1c(=O)c2c(nc(Cl)n2Cc2ccc(Cl)c(Cl)c2)n(C)c1=O | 18.8 | 2.6 | -5.6 | -7.3 | -4.2 | 3.0 | / | / | / | / | /
O=C(Nc1ccc2c(c1)OCCO2)c1ccccc1F | 10.3 | 7.2 | 78.5* | 57.9* | 75.9* | -9.8 | 69.0* | 68.3* | 92.5* | 90.4* | 80.7*
CC(C)(C)c1ccc(C(=O)N2CCN(CCNC(=O)C(=O)NCc3ccccc3)CC2)cc1 | -0.5 | 0.2 | -4.9 | -9.9 | -13.5 | 12.5 | / | / | / | / | /
COc1ccc(C(C[N+](=O)[O-])c2c(C)cc3ccccn23)cc1 (centres undefined) | -31.9 | -16.2 | 5.2 | 36.9 | -18.0 | 12.1 | / | / | / | / | /
CC(=O)Nc1ccc2oc(-c3ccccc3Br)nc2c1 | -222.0 | 19.1 | 58.7* | 58.3* | 83.6* | 6.5 | 81.0* | 76.3* | 90.4* | 67.7* | 64.7*
COc1ccc(/C=N\Nc2ccccn2)c(OC)c1 | -24.8 | -3.7 | 42.9 | 53.9* | 55.0* | 8.0 | 7.4 | 61.7* | 87.1* | 62.5* | 1.7
Cc1occc1C(=O)N/N=C/c1cccnc1 | 5.2 | -4.3 | 20.1 | 4.2 | -14.8 | -0.8 | / | / | / | / | /
O=C(Nc1nc2c(s1)CCCC2)c1ccc(Br)o1 | -40.4 | 5.6 | 87.7* | 85.7* | 91.2* | -5.5 | 90.4* | 90.6* | 99.1* | 90.9* | 87.2*
C/C(=N\Nc1ccccc1[N+](=O)[O-])c1ccccc1O | 40.2* | -32.6 | 74.5* | 23.3 | 41.6 | -10.5 | 10.6 | 14.5 | 18.9 | 24.1 | 5.7
Cc1ccccc1N=C1Nc2ccccc2CS1 | 21.1 | 7.4 | 79.8* | 74.0* | 85.9* | 17.6 | 34.5 | 78.8* | 95.3* | 78.8* | 45.1
COc1cc(C=O)ccc1OCc1cccc(Br)c1 | 3.4 | -3.9 | 22.7 | -2.9 | 34.0 | 11.8 | / | / | / | / | /
Cc1cc2cc(CNS(=O)(=O)c3ccc4ccccc4c3)ccc2n1C | -35.3 | -9.3 | 5.3 | 0.4 | 7.8 | 16.0 | / | / | / | / | /
O=C(Nc1cccnc1)c1sc2cccc(F)c2c1Cl | 1.0 | -2.1 | -10.3 | -5.1 | -25.2 | 12.3 | / | / | / | / | /
CC1(C)CC(=O)c2sc(NC(=O)c3cccs3)nc2C1 | -57.3 | -7.7 | 66.4* | 52.2* | 80.1* | -0.6 | 62.9* | 63.6* | 87.8* | 86.6* | 44.0
CCc1nn(CC(=O)NCc2ccccc2Cl)c(=O)c2cccn12 | 5.2 | 7.8 | 1.3 | -4.3 | -15.0 | -2.4 | / | / | / | / | /
O=C(NCC(c1ccco1)N1CCOCC1)c1ccccc1 (centres undefined) | 5.4 | 3.7 | -12.7 | -9.0 | -4.9 | -7.7 | / | / | / | / | /
CCN(Cc1ccccc1)C(=O)c1oc2ccc(S(=O)(=O)N3CCOCC3)cc2c1C | 13.1 | 1.4 | 2.8 | 5.9 | -5.9 | 2.3 | / | / | / | / | /
O=C(OCc1ccc(Cl)c(Cl)c1)c1ccc[nH]1 | 15.4 | 3.1 | 32.5 | 46.7 | 58.8* | 6.2 | 54.1* | 50.8* | 81.8* | 26.5 | 70.9*
CCCc1ccc2oc(C(=O)NCCc3cnn(C)c3)c(C)c2c1 | 8.1 | 0.6 | 17.6 | -2.6 | 22.0 | 7.4 | / | / | / | / | /
SMILES | SENP8 block-1 | UBC13 polyUb | SENP7 inh | SENP8 block-2 | SENP6 block | Apaf1 inhib | SENP8 conf | SENP6 confirm | SENP7 confirm | Casp3 select | SENP luc ctr
O=C(c1cc(-c2ccc3c(c2)OCO3)on1)N1CCCCC1 | -10.0 | 4.9 | 71.9* | 65.6* | 77.9* | 11.4 | 34.4 | 74.2* | 92.6* | 68.2* | 7.5
O=c1c2ccccc2nnn1CSc1ccccc1F | 12.5 | 7.1 | 67.6* | 61.3* | 49.2 | -1.0 | 77.6* | 77.2* | 93.6* | 83.5* | 79.2*
O=[N+]([O-])c1nn(-c2ccc3c(c2)OCCO3)n(O)c1=NC1CCCCC1 | 26.3 | -33.4 | 3.8 | 3.4 | 28.3 | 6.5 | / | / | / | / | /
O=C(Nc1ccc(Cl)cc1)Nc1cccc2nsnc12 | -83.5 | 11.0 | 94.0* | 90.6* | 91.7* | 12.5 | -12.6 | 91.4* | 88.1* | 81.7* | 47.2
COc1ccc(Cl)cc1NC(=S)NNC(=O)c1cccnc1 | -10.8 | -9.6 | 27.0 | 6.3 | 15.5 | -1.6 | / | / | / | / | /
Cc1cccc2cc(C(c3nnnn3CC3CCCO3)N3CCc4ccccc4C3)c(=O)[nH]c12 (centres undefined) | / | -10.5 | 48.9 | 37.8 | 67.4* | 78.6* | -1.0 | 27.2 | 6.2 | 8.8 | 2.6
Oc1ccc(/C=N/Nc2cccc(Cl)n2)c(O)c1 | -34.9 | 2.4 | 97.9* | 97.5* | 97.1* | -13.0 | 98.6* | 98.9* | 102.2* | 96.0* | 97.6*
CCOC(=O)C1=C(C)NC2(O)c3ccccc3C(=O)C12O (centres undefined) | 35.0 | -10.1 | 15.6 | 5.9 | -0.4 | 35.8 | / | / | / | / | /
Cc1ccc(C2=Nc3ccccc3N=C(C(Cl)Cl)C2)cc1 | -64.6 | -10.6 | 58.3* | 69.2* | 84.3* | 11.0 | 38.0 | 37.3 | 72.3* | 85.5* | 80.0*
